# Screening results (PubChem BioAssay)
# FLuc inh counter: counter-screen for luciferase assay inhibitors: firefly luciferase inhibition; ATPLite firefly luciferase biochemical luminescence, 10 min; inhibition, % at 10 µM; 200,000 tested, 1.5% active; AID 1006;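 active = inhibition above about 50% when tested at 10 µM, limit read from the data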
# Target sequence (P08659 whole entry, looked up): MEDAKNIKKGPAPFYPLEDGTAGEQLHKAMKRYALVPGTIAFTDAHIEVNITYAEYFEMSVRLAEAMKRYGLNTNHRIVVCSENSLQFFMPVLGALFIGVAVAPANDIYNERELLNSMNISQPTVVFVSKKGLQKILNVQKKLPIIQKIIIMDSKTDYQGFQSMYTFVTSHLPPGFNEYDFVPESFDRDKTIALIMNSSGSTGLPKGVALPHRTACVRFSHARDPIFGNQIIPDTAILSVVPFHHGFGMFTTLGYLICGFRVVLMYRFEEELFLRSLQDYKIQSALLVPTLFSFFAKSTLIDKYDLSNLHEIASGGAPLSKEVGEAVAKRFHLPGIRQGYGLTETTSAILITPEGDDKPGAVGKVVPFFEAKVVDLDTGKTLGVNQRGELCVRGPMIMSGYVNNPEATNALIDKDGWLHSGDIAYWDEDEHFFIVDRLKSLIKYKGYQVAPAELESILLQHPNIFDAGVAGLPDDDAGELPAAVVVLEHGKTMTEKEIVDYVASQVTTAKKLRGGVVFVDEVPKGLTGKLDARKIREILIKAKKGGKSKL
# Pf gametocyte: inhibitors of late stage P. falciparum gametocyte viability | AID 743093 | 150,000 tested, 0.065% active | inhibition, % at 10.9 µM | P. falciparum stage V gametocytes, ATP luminescence, 24 h;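 active = inhibition above the mean plus 3 SD of compounds within the control limits, set per campaign, cut at about 38% in these data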;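 also: 0% = DMSO wells and 100% = medium only without gametocytes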
# FLuc act counter: affects firefly luciferase, flagging false hits in luciferase stimulation screens; ATPlite luciferase biochemical, luminescence, 10 min; 0 = ATP-free wells, 1 = DMSO control; 200,000 tested, under 10 active; P08659; activation factor at 10 µM;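 active = luciferase activation factor, scaled between plate controls, of at least 2 with compound at 10 µM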
#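 System: luciferase plus luciferin reagent, cell-free; medium: PBS as buffer for the ATP substrate; dosing: test compounds dosed from 2 mM stocks in 100% DMSO; timing: 10 min post-reagent at room temperature; measured by: luminescence measurement of luciferase light output; evaluation: luciferase activation, seen as luminescence increase over controls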
# APP 5'UTR act: APP 5'UTR luciferase reporter activation | SH-SY5Y APP 5'UTR luciferase reporter, luminescence; zero percent = DMSO vehicle wells | activation, % at 2 µM | 190,000 tested, 1% active | AID 1276;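 active = activation above a set limit, based on mean plus 3 SD of controls, cut at about 140% in these data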
# STAT1 activator: activators of IFN-gamma induced STAT1 signaling; 200,000 tested, 2.6% active; activation (% of control), % at 5.5 µM; AID 932; NIH 3T3 STAT1-luciferase reporter, luminescence; 100% = IFN-gamma alone, no compound;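 active = activation above the screen-wide mean activation plus 3 SD, cut at about 130% in these data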;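 also: raw ratio to IFN-gamma control signal so 100% means no change and 0% no light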
# NF-kB neuron act: compounds increasing NF-kB expression in human neuronal cells; NF-kB reporter expression; active compounds read high; fold change at 12.5 µM; 190,000 tested, 1.6% active; AID 1239; in the data active = fold change above about 3.3
# The depositor's hits bear a star; x = not tested or not shown. Rows were chosen to be rich in hits. Some 3.5% of all compounds tested hit in one or more screens of this group.
SMILES,FLuc inh counter,Pf gametocyte,FLuc act counter,APP 5'UTR act,STAT1 activator,NF-kB neuron act
O=C(c1cc(C(=O)NCCc2ccccc2)c(=O)n(CCc2ccccc2)c1)c1cc(Cl)ccc1O,-5.1,-7.0,1.1,0.1,98.2,0.39
COc1ccc(Nc2nc(-c3sc(NC(C)=O)nc3C)cs2)cc1,1.1,x,1,24.4,97.1,0.67
COc1ccc(/C=C/C(=O)c2ccc(NC3=NCCCS3)cc2)cc1OC,-2.2,1.4,1,1.3,75.7,1.49
O=C(Nc1ccc2sccc2c1)c1cccc(N2C(=O)CCC2=O)c1,20.1,-3.4,0.8,12.8,139.9*,1.95
CC(Oc1ccc(Cl)cc1Cl)C(=O)OCn1nnc2ccccc2c1=O (centres undefined),-7.3,x,1.1,10.5,104.0,1.23
Cc1cc(NC(=O)c2cccs2)ncc1NC(=O)c1cccc(F)c1,-2.1,0.7,1,70.0,127.8,1.38
Cc1cc2cc(CCNC(=O)C(=O)c3c[nH]c4ccccc34)c(=O)[nH]c2cc1C,-4.8,-2.4,1,-14.6,101.6,0.56
CCc1ccc(OCC(=O)N/N=C(\C)c2ccc(OC(F)F)cc2)cc1,2.3,-23.6,1,22.4,99.8,1.3
COc1cc2c(cc1OC)C(=S)NC(C)(C)C2,-1.0,x,1,7.4,97.1,1.03
COC(=O)c1ccc(Oc2cc(C)nc(-n3nc(C)cc3C)n2)cc1,-8.9,-9.3,1.1,-93.5,95.7,3.89*
COc1ccc(S(=O)(=O)N2CCOC2CNC(=O)C(=O)NCCc2ccc(OC)c(OC)c2)cc1C (centres undefined),-4.4,-10.8,1,-3.9,99.6,0.48
CCc1nnc(NS(=O)(=O)c2ccc(Nc3ccc4nonc4c3[N+](=O)[O-])cc2)s1,-6.2,-6.4,1.1,-0.5,100.0,1.21
CC(=O)Oc1ccc(C(=O)NCCc2ccccc2)cc1,51.1*,x,0.5,127.1,103.5,2.85
O=[N+]([O-])c1ccc(CSc2nc3ccccc3o2)cc1,23.5,14.9,0.8,177.4*,132.2*,5.02*
N/C(=N\OC(=O)c1ccc2c(c1)OCO2)c1ccncc1,x,5.4,x,x,x,x
CC(C)C(=O)Nc1ccc(-c2nc3cccnc3o2)cc1,66.9*,-10.6,0.3,150.8*,147.1*,2.69
CC1N(C)c2cc(NC(=O)c3ccco3)ccc2C1(C)C (centres undefined),49.3,x,0.5,112.9,142.6*,0.27
N/C(=N\OC(=O)c1ccco1)c1cccc(Br)c1,56.0*,x,0.4,136.6*,127.2,2.97
COc1cccc(C(=O)/C=C/Nc2ccc(S(=O)(=O)Nc3nc(C)cc(C)n3)cc2)c1,-3.4,x,1,-9.4,97.2,1.21
Nc1nonc1N/N=C/c1c(O)ccc2ccccc12,-3.4,-12.2,1,-3.4,75.2,3.29
NC(=O)CSc1nc(C2CC2)nc2sc3c(c12)CCCC3,51.6*,-24.0,0.5,139.8*,149.7*,3.84*
CC(C)c1ccc(-c2nc(N3CCOCC3)[nH]c(=O)c2C#N)cc1,-17.7,x,1.2,1.6,98.5,0.97
N#CCCN(C1CCCCC1)S(=O)(=O)CCOc1ccccc1,-8.9,x,1.1,-11.5,94.1,1.01
Cc1nn(-c2ccccc2)c(C)c1/C=N/NC(=O)c1cccs1,43.9,6.9,0.6,50.4,139.6*,1.34
COc1ccc(N=CC2=C(O)CC(C)(C)CC2=O)cc1,7.5,-15.1,0.9,9.3,133.3*,1.11
SMILES,FLuc inh counter,Pf gametocyte,FLuc act counter,APP 5'UTR act,STAT1 activator,NF-kB neuron act
COc1ccc(OCC(=O)N/N=C/c2ccc(N(C)C)cc2)cc1,62.8*,-6.1,0.4,-13.2,103.6,1.45
CC1=CC(C)(C)N(S(=O)(=O)c2ccc(C)cc2)c2cc(C)ccc21,-3.5,x,1,-95.9,112.6,4.37*
CSc1nc2ccc(NC(=O)c3c(-c4ccccc4)noc3C)cc2s1,x,-2.3,x,x,x,x
COC(=O)c1ccc(NC(=O)CN(c2ccc(C)cc2)S(=O)(=O)c2c(C)nn(C)c2C)cc1,-4.6,-15.3,1,-10.6,98.2,1.24
Brc1ccccc1-c1nc(-c2ccccc2)no1,72.7*,x,0.3,180.5*,146.8*,9.53*
Cc1ccc(C(=O)Nc2ccc(N3CCCCC3)cc2)cc1,x,-4.4,x,x,x,x
O=C(Cc1ccccc1[N+](=O)[O-])NCc1ccc(Cl)cc1Cl,59.2*,7.6,0.4,97.9,131.2*,4.44*
CCOC(=O)c1ccc2nc(Nc3nc4ccc(F)cc4s3)sc2c1,0.2,x,1,-6.8,61.7,0.77
CCC(C)NS(=O)(=O)c1ccc(NS(C)(=O)=O)cc1 (centres undefined),-3.6,35.7,1,0.6,93.1,1.4
CN(C)c1cccc(C(=O)OCC(=O)Nc2nccs2)c1,7.6,6.8,0.9,4.7,108.0,1.27
CC(C)(C)n1nnnc1CN1CCSCC1,-4.4,-0.6,1,7.7,95.2,1.2
COc1cc(OC)cc(-c2ncc3ccccn23)c1,19.4,x,0.8,-1.5,100.7,1.34
Nc1cccc(-c2nc3ccc(N)cc3s2)c1,93.0*,x,0.1,-12.6,123.8,2.64
COc1ccc(Nc2cnn(-c3nc4ccccc4s3)c(=O)c2Cl)cc1,29.1,2.4,0.7,-18.7,95.8,1.88
Nc1[nH]nc2ncc3cc4ccccc4nc3c12,2.2,-16.8,1,-5.7,138.8*,0.42
Cc1nn(C)cc1/C=C/C(=O)c1ccccc1,54.4*,9.1,0.5,161.1*,110.9,10.8*
OCC[C@H]1C[C@H](O)[C@@H](O)[C@]2(OCCc3ccccc32)O1,x,25.4,x,x,x,x
Cc1ccc(-c2nnc(-c3ccc(Br)cc3)o2)o1,24.8,0.1,0.8,16.5,118.0,3.76*
Cc1ccc2nc(-c3ccc(NC(=O)CSc4nc(N)cc(=O)[nH]4)cc3)sc2c1,x,-18.6,x,x,x,x
O=C(Nc1ccc(N2CCCC2=O)cc1)c1cccc(F)c1,43.5,-5.4,0.6,57.2,137.6*,5.37*
Cc1ccn2cc(-c3cc4ccccc4oc3=O)nc2c1,42.2,3.6,0.6,115.9,74.4,5.42*
CC(CC(=O)NCCc1ccc(F)cc1)c1ccccc1 (centres undefined),x,19.8,x,x,x,x
Cc1cc(/C=C(\C#N)C(=O)O)c(C)n1CC1CCCO1 (centres undefined),-0.3,x,1,6.2,115.7,1.27
COc1cccc(-c2cc(C(=O)Nc3cc(OC)c(OC)c(OC)c3)no2)c1,-5.6,-0.4,1.1,0.3,97.1,0.87
COc1cc(OC)cc(C(=O)NCC(=O)OCc2nc3ccccc3s2)c1,21.3,26.3,0.8,139.5*,145.4*,1.84
CC(C)n1cc(NC(=O)c2cc(-c3ccccc3)on2)cn1,-0.4,0.2,1,-76.8,131.3*,2.85
CCCn1c(SCC(=O)c2ccc(CC)cc2)n[nH]c1=O,-0.1,x,1,-11.2,98.2,1.16
Cc1cc(C(=O)CSc2ccc(F)cc2)cc(C)c1OC(=S)N(C)C,33.0,x,0.7,160.0*,119.5,0.4
COC(=O)c1ccc(Sc2nnnn2-c2ccccc2)c([N+](=O)[O-])c1,-1.1,x,1,2.0,93.3,3.96*
Cn1cnc2cc(NC(=O)c3ccc(Cl)cc3)ccc21,19.7,x,0.8,89.0,140.4*,5.04*
